The values below come from ChEMBL document CHEMBL5104176 (J Med Chem, 2022).

Experiment [1] concerns U-251. The experiment can be described thus: Cytotoxicity against human U-251 cells assessed as reduction in cell viability at 5 to 50 uM incubated for 24 hrs by MTS assay. It is filed as functional, cell-based. The following applies: dose 5-50 µM. Summed up: (§1)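 Cells seeded at 5,000/well and grown to 80% confluence: T98 and U251 in EMEM with 10% serum; GSC#83 as spheres in serum-free DMEM/F12 with EGF and bFGF. Treated 24 h at 5–50 μM in DMSO, with a DMSO vehicle control. MTS reagent added and formazan absorbance read at 490 nm. n = 6; two-way ANOVA.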

Experiment [2] has as its system U-251. The experiment can be described thus: Cytotoxicity against human U-251 cells assessed as reduction in cell viability at 10 uM incubated for 24 hrs by MTS assay. The class given is functional, cell-based. Summed up:
as §1
A general note: Formazan colour is commonly taken as a measure of viable cells.

Experiment [3] concerns GSC#83. The experiment can be described thus: Cytotoxicity against human GSC#83 cells assessed as reduction in cell viability at 5 to 50 uM incubated for 24 hrs by MTS assay. The class given is functional, cell-based. The following applies: dose 5-50 µM. Summed up:
as §1

Experiment [4] deals with T98G. Kind of experiment: Cytotoxicity against human T98G cells assessed as reduction in cell viability at 10 uM incubated for 24 hrs by MTS assay. It is filed as functional, cell-based. Summed up:
as §1

For experiment [5], the system named is T98G. Kind of experiment: Cytotoxicity against human T98G cells assessed as reduction in cell viability at 5 to 50 uM incubated for 24 hrs by MTS assay. It is filed as functional, cell-based. Conditions: dose 5-50 µM. Summed up:
as §1

Experiment [6] has as its system GSC#83. Kind of experiment: Cytotoxicity against human GSC#83 cells assessed as reduction in cell viability at 10 uM incubated for 24 hrs by MTS assay. The class given is functional, cell-based. Summed up:
as §1

For the next experiment, the target named is T1, D(4) dopamine receptor (Homo sapiens, UniProt P21917).
T1 sequence (P21917 whole entry): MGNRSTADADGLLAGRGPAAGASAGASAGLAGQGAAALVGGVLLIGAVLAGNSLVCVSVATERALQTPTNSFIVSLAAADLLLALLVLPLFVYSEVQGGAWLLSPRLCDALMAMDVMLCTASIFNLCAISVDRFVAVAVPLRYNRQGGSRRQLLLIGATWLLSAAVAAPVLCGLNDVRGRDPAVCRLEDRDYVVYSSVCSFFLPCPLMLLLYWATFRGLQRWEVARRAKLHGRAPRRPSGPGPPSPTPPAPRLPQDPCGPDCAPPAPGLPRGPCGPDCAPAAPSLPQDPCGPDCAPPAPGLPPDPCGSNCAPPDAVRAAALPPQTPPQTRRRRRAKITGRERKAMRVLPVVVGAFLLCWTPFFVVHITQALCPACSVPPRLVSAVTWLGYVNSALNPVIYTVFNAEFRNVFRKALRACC
Kind of experiment: Displacement of [3H]N-methylspiperone from human D4.4 receptor expressed in HEK293T cell membrane incubated for 1 hr by MicroBeta scintillation counting method. It is filed as cell membranes. Background: In a radioligand displacement assay an active substance lowers the binding of a labelled ligand.

Experiment [7] is described as follows: Selectivity ratio of Ki for displacement of [3H]N-methylspiperone from human D2L receptor expressed in HEK293T cell membrane to Ki for displacement of [3H]N-methylspiperone from human D4.4 receptor expressed in HEK293T cell membrane.
A further experiment concerns the target D(2) dopamine receptor (Homo sapiens, UniProt P14416). Kind of experiment: Displacement of [3H]N-methylspiperone from human D2L receptor expressed in HEK293T cell membrane incubated for 1 hr by MicroBeta scintillation counting method. The class given is cell membranes. Summed up: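 Membranes from stably transfected HEK293 cells (hD2L, hD3 or hD4.4), 20 μg (D2, D3) or 30 μg (D4) protein/well. Incubated 1 h at room temperature in EBSS binding buffer, pH 7.4, with 0.4 nM [3H]N-methylspiperone and 10 half-log dilutions in triplicate. 10 μM (+)-butaclamol defines nonspecific binding. GF filtration, scintillation counting.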

Experiment [8] is described as follows: Selectivity ratio of Ki for displacement of [3H]N-methylspiperone from human D3R expressed in HEK293T cell membrane to Ki for displacement of [3H]N-methylspiperone from human D4.4 receptor expressed in HEK293T cell membrane.
For another experiment, the target named is D(3) dopamine receptor (Homo sapiens, UniProt P35462). Kind of experiment: Displacement of [3H]N-methylspiperone from human D3R receptor expressed in HEK293T cell membrane incubated for 1 hr by MicroBeta scintillation counting method. The class given is cell membranes. Summed up:
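Membranes from stably transfected HEK293 cells (hD2L, hD3 or hD4.4), 20 μg (D2, D3) or 30 μg (D4) protein/well. Incubated 1 h at room temperature in EBSS binding buffer, pH 7.4, with 0.4 nM [3H]N-methylspiperone and 10 half-log dilutions in triplicate. 10 μM (+)-butaclamol defines nonspecific binding. GF filtration, scintillation counting. Ki by Cheng–Prusoff from ≥3 experiments; selectivity is the Ki ratio.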

Experiment [9] addresses T2, D(4) dopamine receptor (Homo sapiens) (UniProt P21917).
T2 sequence (whole entry): T1 sequence (P21917 whole entry)
The experiment can be described thus: Agonist activity at D4R (unknown origin) expressed in human HEK293T cells assessed as beta arrestin-2 recruitment measured after 2.5 mins by BRET assay relative to control. It is filed as functional, cell-based. Conditions: filed as agonist. Summed up:
(§2)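 Transiently transfected HEK293T cells (15 μg plasmid cDNA, polyethyleneimine, 6 h, assayed after 48 h). Gαi1 or GαoA fused to RLuc8 and Gγ2 to mVenus for G protein activation; D4 receptor fused to RLuc8 and β-arrestin to mVenus for recruitment. About 2×10^5 cells/well in PBS with 0.1% glucose and 200 μM Na bisulfite. Coelenterazine H 5 μM. Read 530/485 nm; RLuc8-only background subtracted.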
In general terms: Activated receptors often draw arrestin, which recruitment assays turn into a signal.

For experiment [10], the target named is T2, D(4) dopamine receptor (Homo sapiens). The experiment can be described thus: Agonist activity at D4R (unknown origin) expressed in human HEK293T cells assessed as G0 protein activation measured after 2.5 mins by BRET assay relative to control. Conditions: filed as agonist. It is filed as functional, cell-based. Summed up:
as §2

The target is the same in experiment [11]. The experiment can be described thus: Agonist activity at D4R (unknown origin) expressed in human HEK293T cells assessed as Gi protein activation measured after 2.5 mins by BRET assay relative to control. It is filed as functional, cell-based. Conditions: filed as agonist. Summed up:
as §2

In general, Ki refers to the equilibrium dissociation constant of an inhibitor or competing ligand from its target. The term Emax denotes the maximal effect, on the per cent scale that the assay sets.

Activity calls are given as the source filed them. The rule behind the calls is not given here.

Sequence of D(2) dopamine receptor (P14416 whole entry): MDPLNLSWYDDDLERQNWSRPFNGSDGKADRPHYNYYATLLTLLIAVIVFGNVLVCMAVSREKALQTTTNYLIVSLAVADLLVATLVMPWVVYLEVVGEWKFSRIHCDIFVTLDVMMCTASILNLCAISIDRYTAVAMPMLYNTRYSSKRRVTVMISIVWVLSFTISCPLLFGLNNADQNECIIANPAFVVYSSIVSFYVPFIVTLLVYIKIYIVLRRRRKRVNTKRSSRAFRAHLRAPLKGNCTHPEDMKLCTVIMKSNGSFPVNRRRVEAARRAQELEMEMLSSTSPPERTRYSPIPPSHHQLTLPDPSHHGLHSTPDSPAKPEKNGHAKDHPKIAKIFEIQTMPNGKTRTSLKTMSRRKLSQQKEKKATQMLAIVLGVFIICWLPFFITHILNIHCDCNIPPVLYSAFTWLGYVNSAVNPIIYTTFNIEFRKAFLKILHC
Sequence of D(3) dopamine receptor (P35462 whole entry): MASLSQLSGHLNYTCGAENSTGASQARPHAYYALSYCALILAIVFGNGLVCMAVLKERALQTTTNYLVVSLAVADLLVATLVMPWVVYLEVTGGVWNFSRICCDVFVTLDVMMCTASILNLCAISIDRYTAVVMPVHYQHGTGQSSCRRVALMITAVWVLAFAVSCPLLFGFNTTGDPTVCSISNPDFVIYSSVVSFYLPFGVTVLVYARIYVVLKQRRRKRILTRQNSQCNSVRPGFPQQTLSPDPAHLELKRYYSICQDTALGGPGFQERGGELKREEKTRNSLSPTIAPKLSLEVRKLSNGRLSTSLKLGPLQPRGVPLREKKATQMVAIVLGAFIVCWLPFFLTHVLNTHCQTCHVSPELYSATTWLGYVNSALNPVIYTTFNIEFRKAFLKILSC

With `Cn1nnc2c(C(N)=O)ncn2c1=O`, the outcome in the experiment on U-251 [1], in the experiment on U-251 [2], in the experiment with GSC#83 [3], in the experiment on T98G [4], with T98G [5] and in the experiment on GSC#83 [6] was Active.
In the case of `N#Cc1ccccc1N1CCN(CCCN2C(=O)CCc3ccccc32)CC1`, the Ki at D(4) dopamine receptor was 0.00107 µM; at D(2) dopamine receptor, 0.355 µM; on D(3) dopamine receptor, 0.339 µM. Further, the Ratio Ki in experiment [7] was 331; in experiment [8], 316.
Turning to `O=C1CCc2ccccc2N1CCN1CCN(c2ccccc2)CC1`, the Ki on D(4) dopamine receptor is 0.0631 µM; at D(2) dopamine receptor, 12.9 µM; at D(3) dopamine receptor, 1.07 µM. In addition, the Ratio Ki in experiment [7] was determined as 204; in experiment [8] it was 17.
For `c1ccc(N2CCN(CCCn3cnc4ccccc43)CC2)cc1`, in that order: 0.0123 µM, 12 µM, 8.91 µM, 977 and 719.
In the case of `O=C1CCc2ccccc2N1CCCN1CCN(c2ccc(Cl)c(Cl)c2)CC1`, the inhibition constant (Ki) on D(4) dopamine receptor was 0.000871 µM; on D(2) dopamine receptor, 0.955 µM; at D(3) dopamine receptor, 0.631 µM. Further, the Ratio Ki in experiment [7] is 1100; in [8], 725.
On to `COc1cccc(N2CCN(CCCN3C(=O)CCc4ccccc43)CC2)c1`, for which the inhibitory constant (Ki) on D(4) dopamine receptor was 0.00417 µM; at D(2) dopamine receptor, 3.09 µM; at D(3) dopamine receptor, 1.55 µM. Besides, the Ratio Ki in experiment [7] worked out at 741; in experiment [8], 372.
Regarding `NCCc1ccc(O)c(O)c1`, the Emax in experiment [9], in experiment [10] and in experiment [11] was 100% each time.
Turning to `O=C1CCc2ccccc2N1CCCCCN1CCN(c2ccccc2)CC1`, the Ki at D(4) dopamine receptor is 0.0234 µM; at D(2) dopamine receptor, 0.282 µM; at D(3) dopamine receptor it was 0.195 µM. Also, the Ratio Ki in experiment [7] was found to be 12; in experiment [8], 8.
For `O=C1CCc2ccccc2N1CCCCN1CCN(c2ccccc2)CC1` the same measures were 0.00427 µM, 1.12 µM, 0.0813 µM, 263 and 19.
On to `c1ccc(N2CCN(CCCc3nc4ccccc4[nH]3)CC2)cc1`, for which the results for the Ki on D(4) dopamine receptor, at D(2) dopamine receptor and on D(3) dopamine receptor were 0.0302 µM, 6.17 µM and 0.832 µM, respectively. Moreover, the Ratio Ki in experiment [7] is 204; in experiment [8], 28.
With `O=C1CCc2ccccc2N1CCCN1CCN(c2ccccc2[N+](=O)[O-])CC1`, the values for the inhibition constant Ki at D(4) dopamine receptor, on D(2) dopamine receptor and on D(3) dopamine receptor were 0.000407 µM, 0.132 µM and 0.129 µM, respectively. Also, the Ratio Ki came to 324 in [7] and 316 in [8].
For `c1ccc(N2CCN(CCCc3nc4ccccc4s3)CC2)cc1` the same measures were 0.0102 µM, 1.78 µM, 0.692 µM, 174 and 68.
For `O=C1CCc2ccccc2N1CCCN1CCN(c2ccc([N+](=O)[O-])cc2)CC1`, in that order: 0.00661 µM, 24 µM, 11 µM, 3630 and 1660.
On to `O=C1CCc2ccccc2N1CCCN1CCN(c2ccc(Cl)cc2Cl)CC1`, for which the Ki on D(4) dopamine receptor was 0.000676 µM; at D(2) dopamine receptor, 0.55 µM; at D(3) dopamine receptor, 0.501 µM. Moreover, the Ratio Ki in experiment [7] came to 827; in [8], 744.
For `COc1ccccc1N1CCN(CCCN2C(=O)CCc3ccccc32)CC1`, the Ki at D(4) dopamine receptor is 0.000617 µM; on D(2) dopamine receptor, 0.0813 µM; at D(3) dopamine receptor, 0.1 µM. In addition, the Ratio Ki was determined as 132 in experiment [7] and 162 in [8].
With `O=C1CCc2ccccc2N1CCCN1CCN(c2cccc(Cl)c2Cl)CC1`, the Ki at D(4) dopamine receptor was 0.000692 µM; at D(3) dopamine receptor it was 0.0214 µM.
`O=C1CCc2ccccc2N1CCCN1CCN(c2ncccn2)CC1`: the Ki at D(4) dopamine receptor is 0.00447 µM; at D(2) dopamine receptor, 3.98 µM; on D(3) dopamine receptor, 2.29 µM. Also, the values for the Ratio Ki in experiment [7] and in experiment [8] were 891 and 513, respectively.
On to `CCCCC1CCN(CCCN2C(=O)CCc3ccccc32)CC1`, for which the values for the Ratio Ki in experiment [7] and in experiment [8] were 691 and 631, respectively.
For `O=C1CCc2ccccc2N1CCCN1CCN(c2ccccc2)CC1`, in that order: 380 and 457.
As to `Fc1ccc(N2CCN(CCC3OCCc4ccccc43)CC2)cc1` (stereo unspecified), the result in the experiment with U-251 [1], in the experiment on U-251 [2], in the experiment with GSC#83 [3], in the experiment on T98G [4], in the experiment on T98G [5] and in the experiment on GSC#83 [6] was Active.
Take `c1ccc(N2CCN(CCCN3CCCc4ccccc43)CC2)cc1`: the Ki at D(4) dopamine receptor is 0.00263 µM; at D(2) dopamine receptor it was 0.708 µM; on D(3) dopamine receptor, 0.562 µM. In addition, the values for the Ratio Ki in [7] and in experiment [8] were 269 and 214, respectively.
For the compound `Cc1cccc(N2CCN(CCCN3C(=O)CCc4ccccc43)CC2)c1`, the Ki at D(4) dopamine receptor was 0.00178 µM; on D(2) dopamine receptor, 1.45 µM; at D(3) dopamine receptor, 0.794 µM. In addition, the Ratio Ki in [7] is 813; in [8], 447.
For `c1ccc(N2CCN(CCCn3ccc4ccccc43)CC2)cc1`, in that order: 0.00191 µM, 0.724 µM, 0.49 µM, 380 and 257.
Take `Cc1ccccc1N1CCN(CCCN2C(=O)CCc3ccccc32)CC1`: the Ki on D(4) dopamine receptor is 0.00135 µM; on D(2) dopamine receptor, 0.398 µM; at D(3) dopamine receptor, 0.275 µM. Besides, the values for the Ratio Ki in experiment [7] and in experiment [8] were 295 and 204, respectively.
As to `c1ccc(N2CCN(CCCc3nc4ccccc4o3)CC2)cc1`, the results for the Ki on D(4) dopamine receptor, on D(2) dopamine receptor and at D(3) dopamine receptor were 0.0372 µM, 1.7 µM and 0.813 µM, respectively. In addition, the Ratio Ki in experiment [7] turned out to be 46; in [8], 22.
For `O=C1CCc2ccccc2N1CCCN1CCN(c2cccc([N+](=O)[O-])c2)CC1` the same measures were 0.00355 µM, 2.51 µM, 1.26 µM, 708 and 355.
